The results in this text go back to ChEMBL document CHEMBL1806477, “Discovery of novel imidazo[1,2-a]pyridines as inhibitors of the insulin-like growth factor-1 receptor tyrosine kinase” (Bioorg Med Chem Lett, 2011).

pIC50: −log10 of the molar value. A value given as a limit tells only on which side of the number the result lay.

In data set [1] the target is Cyclin-dependent kinase 2 (Homo sapiens, UniProt P24941). Briefly: Inhibition of CDK2.
Data set [2] deals with T1, Insulin-like growth factor 1 receptor (Homo sapiens, UniProt P08069). Briefly: Inhibition of IGF1R.
Data set [3] deals with T1, Insulin-like growth factor 1 receptor. Briefly: Inhibition of IGF1-induced autophosphorylation of human recombinant IGF1R expressed in mouse fibroblasts by high throughput assay.
The target in data set [4] is Mitogen-activated protein kinase 8 (Homo sapiens) (UniProt P45983). The experiment in a line: Inhibition of JNK1 at 1 uM.
The nature of data set [5]: Oral bioavailability in Han Wistar rat at 10 umol/kg. The class given is ADME, organism-based. The conditions noted are these: in vivo.
The target of data set [6] is T2, Insulin receptor (Homo sapiens, UniProt P06213). Briefly: Inhibition of insulin-induced autophosphorylation of human insulin receptor expressed in CHO cells. Format: cell-based. In outline:
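CHO cells transfected with the human insulin receptor gene, stimulated with insulin; the read-out is inhibition of receptor auto-phosphorylation.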

Data set [7] in a line: Intrinsic clearance in dog hepatocytes assessed per 10^6 cells. Format: ADME, cell-based, Canis lupus familiaris, Liver, Hepatocyte.
Data set [8] in a line: Intrinsic clearance in human hepatocytes assessed per 10^6 cells. Format: ADME, cell-based, Liver, Hepatocyte.
Data set [9] deals with Mitogen-activated protein kinase 9 (Homo sapiens) (UniProt P45984). Briefly: Inhibition of JNK2 at 1 uM.
The nature of data set [10]: Plasma clearance in nude mouse at 4 umol/kg, iv and 10 umol/kg, po. The class given is ADME, organism-based.
Data set [11] is described as follows: Intrinsic clearance in rat hepatocytes assessed per 10^6 cells. Format: ADME, cell-based, Liver, Hepatocyte.
The nature of data set [12]: Intrinsic clearance in mouse hepatocytes assessed per 10^6 cells. The class given is ADME, cell-based, Liver, Hepatocyte.
The nature of data set [13]: Volume of distribution at steady state in nude mouse at 4 umol/kg, iv and 10 umol/kg, po. The class given is ADME, organism-based. The conditions noted are these: in vivo, read-out: Vdss.
Data set [14] is described as follows: Plasma clearance in Han Wistar rat at 4 umol/kg, iv and 10 umol/kg, po. Format: ADME, organism-based. Summed up: (§1)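 Male Han Wistar rats, each given an intravenous dose and a separate oral dose; parameters derived from the plasma concentration profiles.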
Data set [15] is described as follows: Plasma clearance in Beagle dog at 0.8 umol/kg, iv and 10 umol/kg, po. Format: ADME, organism-based, Canis lupus familiaris. Summed up: (§2)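 Values are means from two beagle dogs, one male and one female, each given an intravenous dose and an oral dose.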
Data set [16] has as its target T3, Mitogen-activated protein kinase 15 (Homo sapiens) (UniProt Q8TD08).
T3 sequence (whole entry): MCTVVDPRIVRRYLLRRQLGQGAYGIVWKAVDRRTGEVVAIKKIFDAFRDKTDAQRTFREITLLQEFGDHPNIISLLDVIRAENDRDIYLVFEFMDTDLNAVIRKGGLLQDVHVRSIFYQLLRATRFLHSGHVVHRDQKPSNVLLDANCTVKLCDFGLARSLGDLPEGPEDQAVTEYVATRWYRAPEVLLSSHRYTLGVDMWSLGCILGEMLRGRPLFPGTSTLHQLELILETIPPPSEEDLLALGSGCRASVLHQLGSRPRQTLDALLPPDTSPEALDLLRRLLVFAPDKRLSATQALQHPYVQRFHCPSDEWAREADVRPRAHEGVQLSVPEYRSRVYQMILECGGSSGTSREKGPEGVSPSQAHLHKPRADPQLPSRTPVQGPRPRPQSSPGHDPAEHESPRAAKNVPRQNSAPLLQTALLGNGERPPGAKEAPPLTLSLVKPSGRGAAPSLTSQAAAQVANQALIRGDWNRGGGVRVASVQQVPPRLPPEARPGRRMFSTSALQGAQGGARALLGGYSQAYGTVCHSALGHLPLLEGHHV
Briefly: Inhibition of ERK8 at 1 uM.

In data set [17] the target is T2, Insulin receptor. The experiment in a line: Inhibition of insulin receptor.
Data set [18] is described as follows: Oral bioavailability in Beagle dog at 10 umol/kg. The class given is ADME, organism-based, Canis lupus familiaris. The conditions noted are these: in vivo. In outline:
as §2

A short description of data set [19]: Oral bioavailability in nude mouse at 10 umol/kg. Format: ADME, organism-based. The conditions noted are these: in vivo.
Data set [20] is described as follows: Terminal half life in Han Wistar rat at 4 umol/kg, iv and 10 umol/kg, po. Format: ADME, organism-based. The conditions noted are these: in vivo, read-out: beta t1/2 (converted). In outline: as §1
Data set [21] in a line: Terminal half life in Beagle dog at 0.8 umol/kg, iv and 10 umol/kg, po. The conditions noted are these: in vivo, read-out: beta t1/2 (converted). Format: ADME, organism-based, Canis lupus familiaris. In outline: as §2
A short description of data set [22]: Terminal half life in nude mouse at 4 umol/kg, iv and 10 umol/kg, po. The conditions noted are these: in vivo, read-out: beta t1/2 (converted). The class given is ADME, organism-based.
Data set [23] is described as follows: Volume of distribution at steady state in Han Wistar rat at 4 umol/kg, iv and 10 umol/kg, po. The class given is ADME, organism-based. The conditions noted are these: in vivo, read-out: Vdss. In outline: as §1
Data set [24] is described as follows: Volume of distribution at steady state in Beagle dog at 0.8 umol/kg, iv and 10 umol/kg, po. Format: ADME, organism-based, Canis lupus familiaris. The conditions noted are these: in vivo, read-out: Vdss. In outline:
as §2

T1 sequence (P08069 31-736 limits assumed): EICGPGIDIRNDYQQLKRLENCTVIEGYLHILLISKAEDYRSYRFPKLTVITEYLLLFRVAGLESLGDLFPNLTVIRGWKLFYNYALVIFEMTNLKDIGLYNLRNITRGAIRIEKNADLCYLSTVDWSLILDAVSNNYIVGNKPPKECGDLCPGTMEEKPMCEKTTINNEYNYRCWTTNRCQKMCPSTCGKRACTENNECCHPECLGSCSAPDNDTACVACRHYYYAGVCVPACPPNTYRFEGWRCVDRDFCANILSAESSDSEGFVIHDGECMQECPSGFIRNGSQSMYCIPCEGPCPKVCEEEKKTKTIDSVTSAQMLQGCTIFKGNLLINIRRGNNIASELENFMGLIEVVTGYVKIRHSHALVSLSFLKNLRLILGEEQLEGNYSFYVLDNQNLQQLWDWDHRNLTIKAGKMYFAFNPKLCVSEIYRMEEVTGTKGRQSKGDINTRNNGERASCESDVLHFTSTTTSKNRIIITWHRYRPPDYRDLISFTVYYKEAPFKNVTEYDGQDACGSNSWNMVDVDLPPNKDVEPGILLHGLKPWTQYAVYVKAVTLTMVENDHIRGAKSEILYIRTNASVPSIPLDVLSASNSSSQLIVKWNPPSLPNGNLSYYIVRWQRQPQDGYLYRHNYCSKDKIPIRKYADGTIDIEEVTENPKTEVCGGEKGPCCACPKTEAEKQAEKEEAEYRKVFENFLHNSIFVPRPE
T1 sequence (P08069 741-1367 limits assumed): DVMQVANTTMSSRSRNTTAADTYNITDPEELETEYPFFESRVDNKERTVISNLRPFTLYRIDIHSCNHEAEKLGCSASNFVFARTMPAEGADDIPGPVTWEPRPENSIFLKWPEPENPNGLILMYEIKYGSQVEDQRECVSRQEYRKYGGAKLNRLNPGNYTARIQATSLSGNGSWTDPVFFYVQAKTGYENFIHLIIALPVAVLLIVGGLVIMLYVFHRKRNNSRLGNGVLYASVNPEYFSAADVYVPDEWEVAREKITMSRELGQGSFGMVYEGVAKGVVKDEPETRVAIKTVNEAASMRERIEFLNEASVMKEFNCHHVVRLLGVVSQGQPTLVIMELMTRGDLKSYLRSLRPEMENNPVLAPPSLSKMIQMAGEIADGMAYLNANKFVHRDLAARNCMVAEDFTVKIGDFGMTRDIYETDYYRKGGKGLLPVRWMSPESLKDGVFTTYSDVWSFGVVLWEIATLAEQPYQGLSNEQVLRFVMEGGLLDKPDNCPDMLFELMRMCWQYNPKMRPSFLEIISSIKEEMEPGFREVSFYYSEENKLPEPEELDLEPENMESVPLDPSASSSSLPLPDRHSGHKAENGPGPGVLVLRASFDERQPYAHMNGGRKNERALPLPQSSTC
T2 sequence (P06213 28-758 limits assumed): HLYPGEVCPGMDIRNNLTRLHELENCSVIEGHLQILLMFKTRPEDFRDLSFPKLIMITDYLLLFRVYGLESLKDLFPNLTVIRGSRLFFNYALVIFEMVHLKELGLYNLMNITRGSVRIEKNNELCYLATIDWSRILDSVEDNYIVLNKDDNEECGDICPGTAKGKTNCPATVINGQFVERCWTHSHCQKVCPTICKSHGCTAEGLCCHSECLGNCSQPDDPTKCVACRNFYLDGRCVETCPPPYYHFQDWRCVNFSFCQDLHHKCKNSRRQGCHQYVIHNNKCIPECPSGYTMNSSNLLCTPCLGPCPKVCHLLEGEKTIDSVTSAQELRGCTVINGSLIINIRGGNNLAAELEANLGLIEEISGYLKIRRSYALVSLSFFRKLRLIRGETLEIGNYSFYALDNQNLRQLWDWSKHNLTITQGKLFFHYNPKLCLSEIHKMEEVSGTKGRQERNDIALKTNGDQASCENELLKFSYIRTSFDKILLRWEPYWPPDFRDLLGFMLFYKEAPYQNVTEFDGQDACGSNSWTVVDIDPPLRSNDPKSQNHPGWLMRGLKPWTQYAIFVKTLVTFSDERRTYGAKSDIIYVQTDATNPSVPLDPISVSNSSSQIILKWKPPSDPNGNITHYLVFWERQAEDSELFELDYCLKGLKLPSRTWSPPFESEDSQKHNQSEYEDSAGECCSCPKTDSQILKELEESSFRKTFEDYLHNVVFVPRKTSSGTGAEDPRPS
T2 sequence (P06213 763-1382 limits assumed): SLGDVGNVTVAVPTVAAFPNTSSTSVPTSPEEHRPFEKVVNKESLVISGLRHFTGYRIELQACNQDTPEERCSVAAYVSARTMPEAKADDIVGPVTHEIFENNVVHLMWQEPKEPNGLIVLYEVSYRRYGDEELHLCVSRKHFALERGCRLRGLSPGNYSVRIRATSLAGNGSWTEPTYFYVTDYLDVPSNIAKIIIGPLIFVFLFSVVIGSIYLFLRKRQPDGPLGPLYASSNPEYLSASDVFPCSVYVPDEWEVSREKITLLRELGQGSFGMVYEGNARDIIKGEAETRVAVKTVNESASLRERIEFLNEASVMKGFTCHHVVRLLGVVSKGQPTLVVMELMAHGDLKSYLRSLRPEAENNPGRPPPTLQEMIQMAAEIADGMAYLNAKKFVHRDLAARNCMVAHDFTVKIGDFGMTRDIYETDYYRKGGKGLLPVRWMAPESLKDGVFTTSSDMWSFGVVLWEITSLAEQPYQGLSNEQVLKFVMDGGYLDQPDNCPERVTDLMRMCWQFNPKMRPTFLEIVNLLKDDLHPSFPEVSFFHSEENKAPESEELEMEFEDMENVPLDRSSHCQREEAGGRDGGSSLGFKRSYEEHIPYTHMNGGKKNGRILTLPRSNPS
Sequence of Mitogen-activated protein kinase 8 (Homo sapiens) (P45983 whole entry): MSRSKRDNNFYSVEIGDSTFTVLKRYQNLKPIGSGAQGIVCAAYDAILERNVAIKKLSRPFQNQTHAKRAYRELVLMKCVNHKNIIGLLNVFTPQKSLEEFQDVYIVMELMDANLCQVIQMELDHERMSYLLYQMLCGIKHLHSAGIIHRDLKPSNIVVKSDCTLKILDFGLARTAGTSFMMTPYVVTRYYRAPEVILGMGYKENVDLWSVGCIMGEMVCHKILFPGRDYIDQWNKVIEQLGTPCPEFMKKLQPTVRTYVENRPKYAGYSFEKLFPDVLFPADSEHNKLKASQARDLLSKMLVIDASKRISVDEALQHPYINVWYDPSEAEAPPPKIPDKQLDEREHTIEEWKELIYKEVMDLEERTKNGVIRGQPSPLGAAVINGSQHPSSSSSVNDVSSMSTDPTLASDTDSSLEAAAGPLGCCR
Sequence of Mitogen-activated protein kinase 9 (Homo sapiens) (P45984 whole entry, looked up): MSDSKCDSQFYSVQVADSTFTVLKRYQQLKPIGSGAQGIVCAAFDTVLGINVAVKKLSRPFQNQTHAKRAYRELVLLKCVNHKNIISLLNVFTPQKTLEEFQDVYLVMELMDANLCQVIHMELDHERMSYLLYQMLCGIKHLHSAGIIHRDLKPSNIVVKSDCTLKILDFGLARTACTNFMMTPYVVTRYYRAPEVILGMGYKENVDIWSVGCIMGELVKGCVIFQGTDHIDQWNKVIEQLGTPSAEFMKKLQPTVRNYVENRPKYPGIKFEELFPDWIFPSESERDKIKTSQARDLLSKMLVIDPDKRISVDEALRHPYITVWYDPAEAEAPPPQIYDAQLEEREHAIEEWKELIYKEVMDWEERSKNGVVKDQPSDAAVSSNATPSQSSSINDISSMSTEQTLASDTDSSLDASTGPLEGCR

In the case of `COc1cc(N2CCN(C(C)=O)CC2)ccc1Nc1ncc(C(F)(F)F)c(-c2cnc3ccccn23)n1`, the pIC50 (usually the IC50 on a negative log10 scale, so that one unit is a factor of ten) in data set [1] is 4.80.

As for `COc1cc(N2CCN(C(C)=O)CC2)ccc1Nc1ncc(F)c(-c2cnc3ccccn23)n1`, the pIC50 was 5.57 in data set [1], 7.05 in data set [2] and 6.89 in data set [3].

As for `NS(=O)(=O)c1ccc(Nc2nccc(-c3cnc4ccccn34)n2)cc1`, the pIC50 is 9.00 in data set [1] and 5.90 in data set [2].

Regarding `COc1cc(N2CCN(C(C)=O)CC2)ccc1Nc1ncc(Cl)c(-c2cnc3ccccn23)n1`, the inhibition in data set [4], in data set [9] and in data set [16] was greater than 80% each time. Moreover, the bioavailability – broadly, dose-corrected exposure relative to a reference, in per cent – in data set [5] turned out to be 49%; in data set [18] it was 30%; in [19] it was 36%. The results for the pIC50 (on Insulin receptor [6]; in [1]; on Insulin receptor [17]) were 7.92, 5.96 and 8.05, respectively. In addition, the intrinsic metabolic clearance (hepatocyte CLint) (commonly a measure of how fast metabolising enzymes remove a compound, apart from limits set by blood flow) in data set [7] came out at 6.7 µL/min/1e6 cells; in data set [8], 6.9 µL/min/1e6 cells; in data set [11], 15 µL/min/1e6 cells; in [12], 32 µL/min/1e6 cells. In addition, the clearance in data set [10] stood at 15 mL/min/kg; in [14] it was 6.5 mL/min/kg; in data set [15] it was 4.7 mL/min/kg. Besides, the Vd in data set [13] came out at 0.8 L/kg; in [23], 0.7 L/kg; in data set [24] it was 1.9 L/kg. Moreover, the half-life was 4.6 h in data set [20], 5.5 h in data set [21] and 0.9 h in data set [22].

For the compound `COc1cc(N2CCN(C(C)=O)CC2)ccc1Nc1ncc(C#N)c(-c2cnc3ccccn23)n1`, the negative-log IC50 (pIC50) is 4.57 in data set [1] and 6.77 in [3].

As to `COc1cc(N2CCN(C(C)=O)CC2)ccc1Nc1ncc(OC)c(-c2cnc3ccccn23)n1`, the pIC50 in data set [1] was 4.28; in data set [3] it was 6.72.

With `COc1cc(N2CCN(C(C)=O)CC2)ccc1Nc1ncc(C)c(-c2cnc3ccccn23)n1`, the negative-log IC50 (pIC50) in data set [1] is 5.00; in data set [3] it was 7.04.

As for `COc1cc(N2CCN(C(C)=O)CC2)ccc1Nc1nccc(-c2cnc3ccccn23)n1`, the pIC50 in data set [1] is less than 4.00; in data set [2], 6.35; in [3] it was 5.87.

Turning to `CC(=O)N1CCN(c2ccc(Nc3nccc(-c4cnc5ccccn45)n3)cc2)CC1`, the pIC50 in data set [1] is 7.11; in [2] it was 6.57.

For `COc1cc(N2CCN(C(C)=O)CC2)ccc1Nc1ncc(Br)c(-c2cnc3ccccn23)n1`, the pIC50 in data set [1] was 5.96; in data set [2] it was 8.52; in [3], 8.05.
